Data published in BindingDB's records for doi:10.1021/jm940845j (University of California, 1996).

target: Tumor necrosis factor (Homo sapiens, UniProt P01375); experiment: TNF-alpha production in PBMC by ELISA method
Procedure, shortened: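 Human PBMC were isolated from heparinized blood by ficoll-histopaque and plated at […] cells/mL in RPMI 1640 with 20% autologous plasma and glutamine. Compound at 2X concentration was added in equal volume, 60 min preincubation, then LPS 10 ug/mL final. Supernatant was taken at 18 h for sandwich ELISA (mouse capture, rabbit detection, poly-HRP). IC50 is the concentration inhibiting TNFa production by 50% of control.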

Sequence of Tumor necrosis factor (P01375 whole entry): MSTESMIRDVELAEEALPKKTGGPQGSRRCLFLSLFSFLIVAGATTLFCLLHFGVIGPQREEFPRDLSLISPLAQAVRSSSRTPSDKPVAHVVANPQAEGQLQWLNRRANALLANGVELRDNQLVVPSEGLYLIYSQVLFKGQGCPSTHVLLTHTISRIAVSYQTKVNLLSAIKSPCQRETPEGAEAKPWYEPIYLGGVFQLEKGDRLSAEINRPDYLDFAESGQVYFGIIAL

Row | Compound | IC50 [µM]
1 | COc1ccc([C@@H]2CNC(=O)C2)cc1OC1CCCC1 (racemic) [Adeo] | 12
2 | CC(=O)CCCCn1c(=O)c2c(ncn2C)n(C)c1=O [1-(5-Oxohexyl)theobromine (pentoxifylline)] | 85
3 | CCOC(=O)CCn1c(=O)c2c(ncn2C)n(C)c1=O [3-(3,7-Dimethyl-2,6-dioxo-2,3,6,7-tetrahydro-purin-1-yl)-propionic acid ethyl ester] | 10
4 | CCOC(=O)CCCn1c(=O)c2nccnc2n(Cc2ccccc2)c1=O [4-(1-Benzyl-2,4-dioxo-1,4-dihydro-2H-pteridin-3-yl)-butyric acid ethyl ester] | 175
5 | CCCCn1c(=O)n(CCCC(=O)OCC)c(=O)c2nccnc21 [4-(1-Butyl-2,4-dioxo-1,4-dihydro-2H-pteridin-3-yl)-butyric acid ethyl ester] | 15
6 | CCOC(=O)CCCn1c(=O)c2nccnc2n(CC(C)C)c1=O [4-(1-Isobutyl-2,4-dioxo-1,4-dihydro-2H-pteridin-3-yl)-butyric acid ethyl ester] | 20
7 | CCOC(=O)CCCn1c(=O)c2nccnc2n(C)c1=O [4-(1-Methyl-2,4-dioxo-1,4-dihydro-2H-pteridin-3-yl)-butyric acid ethyl ester] | 12
8 | Cn1c(=O)n(CCCC(=O)O)c(=O)c2nccnc21 [4-(1-Methyl-2,4-dioxo-1,4-dihydro-2H-pteridin-3-yl)-butyric acid] | > 200
9 | CCOC(=O)CCCn1c(=O)c2ccccc2n(C)c1=O [4-(1-Methyl-2,4-dioxo-1,4-dihydro-2H-quinazolin-3-yl)-butyric acid ethyl ester] | 55
10 | Cn1c(=O)n(CCCC(=O)O)c(=O)c2ccccc21 [4-(1-Methyl-2,4-dioxo-1,4-dihydro-2H-quinazolin-3-yl)-butyric acid] | > 200
11 | CCOC(=O)CCCn1c(=O)c2nc(-c3ccccc3)cnc2n(C)c1=O [4-(1-Methyl-2,4-dioxo-6-phenyl-1,4-dihydro-2H-pteridin-3-yl)-butyric acid ethyl ester] | > 200
12 | CCCCCn1c(=O)n(CCCC(=O)OCC)c(=O)c2nccnc21 [4-(2,4-Dioxo-1-pentyl-1,4-dihydro-2H-pteridin-3-yl)-butyric acid ethyl ester] | 16
13 | CCCn1c(=O)n(CCCC(=O)OCC)c(=O)c2nccnc21 [4-(2,4-Dioxo-1-propyl-1,4-dihydro-2H-pteridin-3-yl)-butyric acid ethyl ester] | 5
14 | CCCn1c(=O)n(CCCC(=O)O)c(=O)c2nccnc21 [4-(2,4-Dioxo-1-propyl-1,4-dihydro-2H-pteridin-3-yl)-butyric acid] | > 200
15 | CCOC(=O)CCCn1c(=O)c2c(ncn2C)n(C)c1=O [4-(3,7-Dimethyl-2,6-dioxo-2,3,6,7-tetrahydro-purin-1-yl)-butyric acid ethyl ester] | 6
16 | Cn1cnc2c1c(=O)n(CCCC(=O)O)c(=O)n2C [4-(3,7-Dimethyl-2,6-dioxo-2,3,6,7-tetrahydro-purin-1-yl)-butyric acid] | > 200
17 | COC(=O)c1ccc(Cn2c(=O)c3c(ncn3C)n(C)c2=O)cc1 [4-(3,7-Dimethyl-2,6-dioxo-2,3,6,7-tetrahydro-purin-1-ylmethyl)-benzoic acid methyl ester] | > 200

Row | Compound | IC50 [µM]
18 | CCCCOc1cc(C[C@@H]2CNC(=O)N2)ccc1OC [4-(3-Butoxy-4-methoxy-benzyl)-imidazolidin-2-one] | 50
19 | CCOC(=O)CCCn1c(=O)c2nsnc2n(C)c1=O [4-(4-Methyl-5,7-dioxo-4,5-dihydro-7H-[1,2,5]thiadiazolo[3,4-d]pyrimidin-6-yl)-butyric acid ethyl ester] | 25
20 | Cn1c(=O)n(CCCC(=O)O)c(=O)c2nsnc21 [4-(4-Methyl-5,7-dioxo-4,5-dihydro-7H-[1,2,5]thiadiazolo[3,4-d]pyrimidin-6-yl)-butyric acid] | > 200
21 | CCCn1c(=O)n(CCCC(=O)OCC)c(=O)c2nsnc21 [4-(5,7-Dioxo-4-propyl-4,5-dihydro-7H-[1,2,5]thiadiazolo[3,4-d]pyrimidin-6-yl)-butyric acid ethyl ester] | 18
22 | CCOC(=O)CCCn1c(=O)c2nc(CC)c(CC)nc2n(C)c1=O [4-(6,7-Diethyl-1-methyl-2,4-dioxo-1,4-dihydro-2H-pteridin-3-yl)-butyric acid ethyl ester] | 130
23 | CCCn1c(=O)n(CCCC(=O)OCC)c(=O)c2c1ncn2C [4-(7-Methyl-2,6-dioxo-3-propyl-2,3,6,7-tetrahydro-purin-1-yl)-butyric acid ethyl ester] | 5
24 | CCOC(=O)CCCn1c(=O)c2c(nc(Br)n2C)n(C)c1=O [4-(8-Bromo-3,7-dimethyl-2,6-dioxo-2,3,6,7-tetrahydro-purin-1-yl)-butyric acid ethyl ester] | 60
25 | COC(=O)c1ccc(Cn2c(=O)c3c(nc(Br)n3C)n(C)c2=O)cc1 [4-(8-Bromo-3,7-dimethyl-2,6-dioxo-2,3,6,7-tetrahydro-purin-1-ylmethyl)-benzoic acid methyl ester] | > 200
26 | CCOC(=O)CCCn1c(=O)c2c([nH]c(=S)n2C)n(C)c1=O [4-(8-Mercapto-3,7-dimethyl-2,6-dioxo-2,3,6,7-tetrahydro-purin-1-yl)-butyric acid ethyl ester] | 100
27 | CCOC(=O)c1ccc(Cn2c(=O)c3c([nH]c(=S)n3C)n(C)c2=O)cc1 [4-(8-Mercapto-3,7-dimethyl-2,6-dioxo-2,3,6,7-tetrahydro-purin-1-ylmethyl)-benzoic acid ethyl ester] | > 200
28 | CCOC(=O)CCCn1c(=O)c2nccnc2n(C2CCOC2)c1=O (stereo not drawn) [4-[2,4-Dioxo-1-(tetrahydro-furan-3-yl)-1,4-dihydro-2H-pteridin-3-yl]-butyric acid ethyl ester] | 19
29 | CCOC(=O)CCCCn1c(=O)c2c(ncn2C)n(C)c1=O [5-(3,7-Dimethyl-2,6-dioxo-2,3,6,7-tetrahydro-purin-1-yl)-pentanoic acid ethyl ester] | 11
30 | CCCCCCCn1c(=O)c2nsnc2n(C)c1=O [6-Heptyl-4-methyl-4H-[1,2,5]thiadiazolo[3,4-d]pyrimidine-5,7-dione] | 75
31 | Cn1c(=O)[nH]c(=O)c2[nH]c(=S)[nH]c21 [8-Mercapto-3-methyl-3,7-dihydro-purine-2,6-dione] | > 200
32 | CCOC(=O)Cn1c(=O)c2c(ncn2C)n(C)c1=O [(3,7-Dimethyl-2,6-dioxo-2,3,6,7-tetrahydro-purin-1-yl)-acetic acid ethyl ester] | 200
33 | COC(=O)/C=C\Cn1c(=O)c2nccnc2n(C)c1=O [(Z)-4-(1-Methyl-2,4-dioxo-1,4-dihydro-2H-pteridin-3-yl)-but-2-enoic acid methyl ester] | 25
